In ChEMBL document CHEMBL3407422, “2-(2-oxo-morpholin-3-yl)-acetamide derivatives as broad-spectrum antifungal agents” (J Med Chem, 2015):
Converted amounts (≈) assume the structure as drawn. Blank lines part the entries; values can stand above or below the molecule they belong to. The source made the active and inactive calls. The calls are words filed in the database; no cut-off is given here.

Tests used:
Candida albicans [1] = experiment: Antifungal activity against Candida albicans SC5314 after 24 hrs; assay type: functional
In short: (§1)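 Overnight YPD cultures diluted in PBS (1/200 for C. albicans, 1/400 for C. glabrata). Cells treated with compound, or 2.5% DMSO as solvent control, for 24 h at 37 °C. CFUs then counted; MFC is the concentration giving 99% killing of the inoculum.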

[2] = test system: Trichophyton mentagrophytes; experiment: Fungicidal activity against Trichophyton mentagrophytes B70554; assay type: functional, organism-based
In short: (§2)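 Inoculum of 10^3 CFU in RPMI-MOPS added to prediluted compound, highest concentration 64 µM. Growth read by resazurin fluorescence (ex 550, em 590 nm). IC50 is 50% growth inhibition versus untreated controls. Three independent replicates.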

Trichophyton rubrum = experiment: Fungicidal activity against Trichophyton rubrum B68183; assay type: functional, organism-based; in short: as §2
Nakaseomyces glabratus = experiment: Antifungal activity against Candida glabrata BG2 after 24 hrs; assay type: functional; in short: as §1
Aspergillus fumigatus = experiment: Antifungal activity against Aspergillus fumigatus CBS 117202 after 24 hrs by two-fold dilution method; assay type: functional; conditions: CBS 117202, 24 h
In short: (§3)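 Spores at 2×10^4 spores/mL in potato dextrose broth, incubated with a 2-fold compound dilution series for 24 h at 25 °C. Growth read by microspectrophotometry of the liquid cultures. MIC taken as the lowest concentration inhibiting fungal growth.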

Aspergillus flavus = experiment: Antifungal activity against Aspergillus flavus CBS111.45 after 24 hrs by two-fold dilution method; assay type: functional; conditions: CBS111.45, 24 h; in short: as §3
Microsporum canis = experiment: Fungicidal activity against Microsporum canis B68128; assay type: functional; in short: as §2
Sporothrix schenckii = experiment: Fungicidal activity against Sporothrix schenckii B62482; assay type: functional, organism-based; in short: as §2
[3] = Cytotoxicity against human MRC5 SV2 cells after 72 hrs by fluorescence assay; assay type: cell-based
In short: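 MRC-5 SV2 cells (10^4/well) grown in MEM with L-glutamine, NaHCO3 and 5% FCS. Incubated with compound 72 h at 37 °C, 5% CO2, then resazurin added for 24 h. Fluorescence read at ex 530, em 590 nm.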

[4] = Half life in human plasma; assay type: ADME, cell-free
Candida albicans [5] = experiment: Fungicidal activity against CA2 high-persister Candida albicans clinical isolate; assay type: functional
[6] = Kinetic solubility of the compound at pH 7.4; assay type: physicochemical; conditions: buffer, read-out: Kinetic_solubility
[7] = Apparent permeability from apical to basolateral side in human Caco2 cells; assay type: ADME, cell-based; conditions: Caco-2
[8] = Apparent permeability from basolateral to apical side in human Caco2 cells; assay type: ADME, cell-based; conditions: Caco-2
[9] = Plasma protein binding in human; assay type: ADME, cell-free; conditions: read-out: PPB (converted)
[10] = Half life in simulated gastric fluid at pH 1.2; assay type: ADME
In short: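 Stability in simulated gastric fluid containing 800000 Units/L pepsin at pH 1.2; half-life reported.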

[11] = Half life in simulated intestinal fluid […]; assay type: ADME
[12] = Half life in human liver microsomes; assay type: ADME
[13] = Half life in mouse liver microsomes; assay type: ADME
hERG (KCNH2) = hERG (KCNH2) (Homo sapiens, UniProt Q12809); experiment: Inhibition of human ERG channel at 10 uM
Sequence of hERG (KCNH2) (Q12809 whole entry): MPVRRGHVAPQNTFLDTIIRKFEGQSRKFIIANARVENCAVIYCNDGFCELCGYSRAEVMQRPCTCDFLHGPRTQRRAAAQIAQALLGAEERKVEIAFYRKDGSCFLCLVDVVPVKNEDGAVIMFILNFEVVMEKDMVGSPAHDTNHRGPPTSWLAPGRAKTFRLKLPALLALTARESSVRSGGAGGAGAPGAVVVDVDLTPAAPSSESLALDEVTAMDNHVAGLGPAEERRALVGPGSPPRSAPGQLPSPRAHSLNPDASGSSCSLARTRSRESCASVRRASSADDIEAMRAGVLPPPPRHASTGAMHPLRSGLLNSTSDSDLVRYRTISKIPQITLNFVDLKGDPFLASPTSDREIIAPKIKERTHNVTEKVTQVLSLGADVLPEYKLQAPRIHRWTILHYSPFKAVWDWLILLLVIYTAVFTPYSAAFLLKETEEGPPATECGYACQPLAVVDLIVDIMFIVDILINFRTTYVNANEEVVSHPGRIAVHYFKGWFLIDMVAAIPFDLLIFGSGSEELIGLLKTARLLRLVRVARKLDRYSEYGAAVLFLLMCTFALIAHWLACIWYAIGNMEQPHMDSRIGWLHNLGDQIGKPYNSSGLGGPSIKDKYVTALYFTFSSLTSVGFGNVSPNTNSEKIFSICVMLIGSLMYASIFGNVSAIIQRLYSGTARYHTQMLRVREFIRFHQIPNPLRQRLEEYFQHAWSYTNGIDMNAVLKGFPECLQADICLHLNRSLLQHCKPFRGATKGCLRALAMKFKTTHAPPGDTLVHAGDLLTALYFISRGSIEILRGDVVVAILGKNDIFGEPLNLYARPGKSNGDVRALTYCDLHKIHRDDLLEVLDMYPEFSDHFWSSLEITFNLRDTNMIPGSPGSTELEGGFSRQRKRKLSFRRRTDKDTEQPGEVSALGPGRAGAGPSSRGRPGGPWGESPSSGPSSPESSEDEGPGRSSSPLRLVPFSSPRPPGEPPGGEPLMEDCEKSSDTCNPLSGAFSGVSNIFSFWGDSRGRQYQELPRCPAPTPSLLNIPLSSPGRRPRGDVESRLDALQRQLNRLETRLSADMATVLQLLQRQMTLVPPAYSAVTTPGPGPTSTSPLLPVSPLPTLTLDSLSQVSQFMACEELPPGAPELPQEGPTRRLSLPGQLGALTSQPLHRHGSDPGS

Candida albicans [14] = experiment: Antifungal activity against Candida albicans SC5314 infected in BALB/c mouse assessed as reduction in reduction in fungal load in kidney at 10 mg/kg/day, ip for 5 days relative to vehicle-treated control; assay type: functional, organism-based
In short: (§4)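 BALB/c mice given cyclophosphamide 100 mg/kg at 4 days and 24 h before infection and at 3 days after. Infected IV with 2×10^3 SC5314 cells in saline. Dosed IP daily for 5 days from 16 h post-infection, in DMSO/0.5% methylcellulose (5/95). Organs taken on day 7, homogenized and plated on BHI agar (18 h, 37 °C). CFU/g compared with vehicle.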

Candida albicans [15] = experiment: Antifungal activity against Candida albicans SC5314 infected in BALB/c mouse assessed as reduction in reduction in fungal load in spleen at 10 mg/kg/day, ip for 5 days relative to vehicle-treated control; assay type: functional, organism-based; in short: as §4
Candida albicans [16] = experiment: Antifungal activity against Candida albicans SC5314 infected in BALB/c mouse assessed as reduction in reduction in fungal load in liver at 10 mg/kg/day, ip for 5 days relative to vehicle-treated control; assay type: functional, organism-based; in short: as §4
Saccharomyces cerevisiae [17] = experiment: Antifungal activity against Saccharomyces cerevisiae BY4741 at 12.5 to 50 ug/ml after 24 hrs by Omnilog plate reader analysis; assay type: functional, organism-based
In short: (§5)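 S. cerevisiae BY4741 from overnight YPD culture, 1/500 final dilution, in Biolog PM22–PM25 chemical sensitivity plates (96 conditions). Compound tested at 12.5 and 50 µg/mL. Plates incubated 24 h at 37 °C in the Omnilog reader.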

Saccharomyces cerevisiae [18] = experiment: Antifungal activity against Saccharomyces cerevisiae BY4741 at 12.5 to 50 ug/ml after 24 hrs by Omnilog plate reader analysis in presence of sodium cyanide; assay type: functional, organism-based; in short: as §5
Saccharomyces cerevisiae [19] = experiment: Antifungal activity against Saccharomyces cerevisiae BY4741 at 12.5 to 50 ug/ml after 24 hrs by Omnilog plate reader analysis in presence of sodium thiosulfate; assay type: functional, organism-based; in short: as §5
Saccharomyces cerevisiae [20] = experiment: Antifungal activity against Saccharomyces cerevisiae BY4741 at 12.5 to 50 ug/ml after 24 hrs by Omnilog plate reader analysis in presence of chlortetracycline hydrochloride; assay type: functional, organism-based; in short: as §5
Saccharomyces cerevisiae [21] = experiment: Antifungal activity against Saccharomyces cerevisiae BY4741 at 12.5 to 50 ug/ml after 24 hrs by Omnilog plate reader analysis in presence of potassium chromate; assay type: functional, organism-based; in short: as §5
Saccharomyces cerevisiae [22] = experiment: Antifungal activity against Saccharomyces cerevisiae BY4741 at 12.5 to 50 ug/ml after 24 hrs by Omnilog plate reader analysis in presence of monothioglycerol; assay type: functional, organism-based; in short: as §5

SMILES: CC(C)c1ccc(NC(=O)CC2C(=O)OC(C)(C)CN2CCF)cc1 (centres undefined)
MFC99 (Candida albicans [1]): >25 µg/mL

SMILES: CN(C/C=C/C#CC(C)(C)C)Cc1cccc2ccccc12 [TERBINAFINE]
IC50 [2]: 0.02 µg/mL (≈ 0.0686 µM)
IC50 (Trichophyton rubrum): 0.02 µg/mL (≈ 0.0686 µM)

SMILES: CCN1CC(C)(C)OC(=O)C1CC(=O)NCc1ccccc1Cl (centres undefined)
MFC99 (Candida albicans [1]): 25 µg/mL (≈ 73.8 µM)

SMILES: CCN1CC(C)(C)OC(=O)C1CC(=O)NCc1cccc(C(F)(F)F)c1 (centres undefined)
MFC99 (Candida albicans [1]): 25 µg/mL (≈ 67.1 µM)

SMILES: CCN1CC(C)(C)OC(=O)C1CC(=O)NCC1CCCCC1 (centres undefined)
MFC99 (Candida albicans [1]): 25 µg/mL (≈ 80.5 µM)

MIC (Aspergillus fumigatus): 3.1 µg/mL (≈ 9.03 µM)
MIC (Aspergillus flavus): 25 µg/mL (≈ 72.8 µM)
SMILES: CCN1CC(C)(C)OC(=O)C1CC(=O)Nc1ccc2c(ccn2C)c1 (centres undefined)
MFC99 (Candida albicans [1]): 12.5 µg/mL (≈ 36.4 µM)
MFC99 (Nakaseomyces glabratus): 50 µg/mL (≈ 146 µM)
IC50 [2]: 11 µg/mL (≈ 32 µM)
IC50 (Trichophyton rubrum): 11 µg/mL (≈ 32 µM)
IC50 (Microsporum canis): 6.2 µg/mL (≈ 18.1 µM)
IC50 (Sporothrix schenckii): 10 µg/mL (≈ 29.1 µM)
CC50 at 72 h [3]: > 20 µg/mL

SMILES: C[C@@H]1[C@H](O)[C@@H](C)/C=C/C=C/C=C/C=C/C=C/C=C/C=C/[C@H](O[C@@H]2O[C@H](C)[C@@H](O)[C@H](N)[C@@H]2O)C[C@@H]2O[C@](O)(C[C@@H](O)C[C@@H](O)[C@H](O)CC[C@@H](O)C[C@@H](O)CC(=O)O[C@H]1C)C[C@H](O)[C@H]2C(=O)O [AMPHOTERICIN B]
MFC99 (Candida albicans [1]): 1.6 µg/mL (≈ 1.73 µM)

SMILES: CCCNC(=O)CC1C(=O)OC(C)(C)CN1CC (centres undefined)
MFC99 (Candida albicans [1]): 25 µg/mL (≈ 97.5 µM)

SMILES: CCNC(=O)CC1C(=O)OC(C)(C)CN1CC (centres undefined)
MFC99 (Candida albicans [1]): 50 µg/mL (≈ 206 µM)

SMILES: CC(C)c1ccc(NC(=O)CC2NCC(C)(C)OC2=O)cc1 (centres undefined)
MFC99 (Candida albicans [1]): >25 µg/mL

SMILES: CCN1CC(C)(C)OC(=O)C1CC(=O)NCc1ccco1 (centres undefined)
MFC99 (Candida albicans [1]): 50 µg/mL (≈ 170 µM)

half-life [4]: 49 min
SMILES: CCN1C[C@H](c2ccccc2)OC(=O)C1CC(=O)Nc1ccc(C(C)C)cc1 (some centres undefined)
MFC99 (Candida albicans [1]): 12.5 µg/mL (≈ 32.9 µM)

MIC (Aspergillus fumigatus): 6.2 µg/mL (≈ 18.3 µM)
MIC (Aspergillus flavus): 25 µg/mL (≈ 73.8 µM)
SMILES: CCN1CC(C)(C)OC(=O)C1CC(=O)NCc1ccc(Cl)cc1 (centres undefined)
MFC99 (Candida albicans [1]): 12.5 µg/mL (≈ 36.9 µM)
MFC99 (Nakaseomyces glabratus): 12.5 µg/mL (≈ 36.9 µM)
IC50 [2]: 2.7 µg/mL (≈ 7.97 µM)
IC50 (Trichophyton rubrum): 2 µg/mL (≈ 5.9 µM)
IC50 (Microsporum canis): 2 µg/mL (≈ 5.9 µM)
IC50 (Sporothrix schenckii): 2.2 µg/mL (≈ 6.49 µM)
CC50 at 72 h [3]: > 20 µg/mL

SMILES: CCN1CC(C)(C)OC(=O)C1CC(=O)NC1CCCCC1 (centres undefined)
MFC99 (Candida albicans [1]): 50 µg/mL (≈ 169 µM)

SMILES: CC(C)c1ccc(NC(=O)CC2C(=O)OC(C)(C)CN2C(C)C)cc1 (centres undefined)
MFC99 (Candida albicans [1]): >25 µg/mL

SMILES: CCN1CC(C)(C)OC(=O)C1CC(=O)NCc1ccccc1 (centres undefined)
MFC99 (Candida albicans [1]): 12.5 µg/mL (≈ 41.1 µM)

SMILES: CC(C)c1ccc(NC(=O)CC2C(=O)OC(C)(C)CN2CC(F)(F)F)cc1 (centres undefined)
MFC99 (Candida albicans [1]): >25 µg/mL

MIC (Aspergillus fumigatus): ≤ 3.1 µg/mL
half-life [4]: > 240 min
MIC (Aspergillus flavus): 25 µg/mL (≈ 65.7 µM)
solubility kinetic [6]: 50 µM (≈ 19 µg/mL)
Papp A→B [7]: 22 ×10⁻⁶ cm/s
Papp B→A [8]: 13 ×10⁻⁶ cm/s
fraction unbound [9]: 0.003
half-life [10]: > 240 min
half-life [11]: 223 min
half-life [12]: 6 min
half-life [13]: 1 min
SMILES: CCN1CC(C)(C)OC(=O)C1CC(=O)NCc1cccc(-c2ccccc2)c1 (centres undefined)
MFC99 (Candida albicans [1]): 12.5 µg/mL (≈ 32.9 µM)
MFC99 (Nakaseomyces glabratus): 12.5 µg/mL (≈ 32.9 µM)
IC50 [2]: 3 µg/mL (≈ 7.88 µM)
IC50 (Trichophyton rubrum): 0.7 µg/mL (≈ 1.84 µM)
IC50 (Microsporum canis): 2.4 µg/mL (≈ 6.31 µM)
IC50 (Sporothrix schenckii): 2.7 µg/mL (≈ 7.1 µM)
CC50 at 72 h [3]: > 20 µg/mL
MFC (Candida albicans [5]): 12.5 µg/mL (≈ 32.9 µM)
inhibition at 10 µM (hERG (KCNH2)): 25.5%
Activity (Candida albicans [14]): Active
Activity (Candida albicans [15]): Active
Activity (Candida albicans [16]): Active
Activity (Saccharomyces cerevisiae [17]): Active
Activity (Saccharomyces cerevisiae [18]): inactive
Activity (Saccharomyces cerevisiae [19]): inactive
Activity (Saccharomyces cerevisiae [20]): inactive
Activity (Saccharomyces cerevisiae [21]): inactive
Activity (Saccharomyces cerevisiae [22]): inactive

SMILES: CCN1C(CC(=O)Nc2ccc(C(C)C)cc2)C(=O)OC(C)(C)C1(C)C (centres undefined)
MFC99 (Candida albicans [1]): >25 µg/mL

SMILES: CC(C)c1ccc(NC(=O)CC2C(=O)OC(C)(C)CN2c2ccccc2)cc1 (centres undefined)
MFC99 (Candida albicans [1]): >50 µg/mL

SMILES: CCN1CC(C)(C)OC(=O)C1CC(=O)Nc1ccncc1 (centres undefined)
MFC99 (Candida albicans [1]): >50 µg/mL

SMILES: CC(C)c1ccc(NC(=O)CC2C(=O)OC(C)(C)CN2C2CCCC2)cc1 (centres undefined)
MFC99 (Candida albicans [1]): >25 µg/mL

SMILES: CCN1CC(C)(C)OC(=O)C1CC(=O)NCCC(C)(C)C (centres undefined)
MFC99 (Candida albicans [1]): 25 µg/mL (≈ 83.8 µM)

SMILES: Clc1ccc(COC(Cn2ccnc2)c2ccc(Cl)cc2Cl)c(Cl)c1 (centres undefined) [MICONAZOLE]
IC50 (Microsporum canis): 0.02 µg/mL (≈ 0.0481 µM)
IC50 (Sporothrix schenckii): 0.12 µg/mL (≈ 0.288 µM)

SMILES: CCN1CC(C)(C)OC(=O)C1CC(=O)NCc1cccc(OC)c1 (centres undefined)
MFC99 (Candida albicans [1]): 25 µg/mL (≈ 74.8 µM)

SMILES: CCN(CC)C(=O)CC1C(=O)OC(C)(C)CN1CC (centres undefined)
MFC99 (Candida albicans [1]): >50 µg/mL

SMILES: CC(C)c1ccc(NC(=O)CC2C(=O)OC(C)(C)CN2Cc2ccccc2)cc1 (centres undefined)
MFC99 (Candida albicans [1]): >50 µg/mL
